For test [1], the target named is AGP A variant (S-disopyramide binding site) (Homo sapiens, UniProt P19652). Particulars: among the drugs tested. Put shortly: (§1)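 Human AGP was incubated with radiolabelled S-warfarin or [3H]S-disopyramide, with a series of unlabelled marker levels and test compound at 9.62, 19.2 and 48.1 μM, for 15 min at 37 °C. Ultrafiltration ran at 2000×g for 5 min at 37 °C, with a 30,000 MW cut-off for disopyramide. Mixture and filtrate radioactivity were counted by scintillation. Ki came from a non-linear least-squares competitive inhibition model with a constant non-specific binding term.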

Test [2] has as its target AGP F1/S variants (Homo sapiens, UniProt P02763). Put plainly: Effect of other drugs on binding of tamsulosin to human AGP. A digest of the protocol: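 Commercial human AGP was mixed with unlabelled tamsulosin (40–500 μM solutions added), [3H]tamsulosin, and test compound at 9.62, 19.2 and 48.1 μM, then incubated for 15 min at 37 °C. Ultrafiltration used a 5000 MW cut-off at 2000×g for 5 min at 37 °C. Mixture and filtrate were counted by liquid scintillation. Ki was fitted by non-linear least squares to a competitive inhibition model with non-specific binding held constant.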

The target of test [3] is AGP F1/S variant mixture (Homo sapiens, UniProt P02763). Kind of test: Screening: S-warfarin binding with drug at 100-fold concentration. The conditions noted are these: drug at 100-fold concentration of marker. A digest of the protocol:
(§2)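 Radiolabelled S-disopyramide or S-warfarin binding to human AGP was measured with and without test compound at 100-fold the marker concentration. Incubation was 15 min at 37 °C, followed by ultrafiltration at 2000×g and scintillation counting. Marker binding remaining at 100-fold inhibitor was taken as non-specific. Compounds cutting specific binding by more than 70% went forward to quantitative analysis.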

Test [4] concerns the target AGP A variant (Homo sapiens, UniProt P19652). Put plainly: Screening: S-disopyramide binding with drug at 100-fold concentration. Particulars: drug at 100-fold concentration of marker. A digest of the protocol: as §2
The target in test [5] is AGP F1/S variant mixture (S-warfarin binding site) (Homo sapiens, UniProt P02763). Put plainly: Competitive inhibition of S-warfarin binding to human AGP by ultrafiltration. The conditions noted are these: among the drugs tested. A digest of the protocol:
as §1

For test [6], the system named is human AGP variants. Particulars: cited from earlier work; for Binding to AGP: used as positive controls.

Where two headings read alike, the source gives them in different places.

`CCN(CC)CCCN(c1ccccc1)C1Cc2ccccc2C1` [Aprindine]: the “Binding affinity for the AGP A variant (S-disopyramide binding site)” value (shortened to “Binding affinity for the AGP A variant”) in test [1] is recorded as “relatively high”. For the same molecule, the “Effect on binding of tamsulosin” value in test [2] was “significantly decreased”.

`COc1ccccc1OCCNCC(O)COc1cccc2[nH]c3ccccc3c12` (centres unmarked) [Carvedilol]: the “Effect on binding of tamsulosin” value in test [2] is “significantly decreased”.

As to `CC[C@H]1OC(=O)[C@H](C)[C@@H](O[C@H]2C[C@@](C)(OC)[C@@H](O)[C@H](C)O2)[C@H](C)[C@@H](O[C@@H]2O[C@H](C)C[C@H](N(C)C)[C@H]2O)[C@](C)(O)C[C@@H](C)C(=O)[C@H](C)[C@@H](O)[C@]1(C)O` [Erythromycin], the “Inhibition of binding of warfarin” value in test [3] is “markedly inhibited”. The “Effect on binding of tamsulosin” value in test [2] is “significantly decreased”. Besides, in test [4], the “Inhibition of binding of S-disopyramide” value is given as “markedly inhibited”.

For `COc1ccc(Cl)cc1C(=O)NCCc1ccc(S(=O)(=O)NC(=O)NC2CCCCC2)cc1` [Glibenclamide], in test [4], the “Inhibition of binding of S-disopyramide” value is given as “specifically inhibited”.

Consider `CN(C)C(=O)C(CCN1CCC(O)(c2ccc(Cl)cc2)CC1)(c1ccccc1)c1ccccc1` [Loperamide], for which, in test [4], the “Inhibition of binding of S-disopyramide” value was “specifically inhibited”.

With `Clc1ccc(COC(Cn2ccnc2)c2ccc(Cl)cc2Cl)c(Cl)c1` (centres unmarked) [Miconazole], in test [3], the “Inhibition of binding of warfarin” value was “markedly inhibited”. In addition, in test [4], the “Inhibition of binding of S-disopyramide” value was “markedly inhibited”.

`COC(=O)C1=C(C)NC(C)=C(C(=O)OCCN(C)Cc2ccccc2)C1c1cccc([N+](=O)[O-])c1` (centres unmarked) [Nicardipine]: in test [3], the “Inhibition of binding of warfarin” value is given as “markedly inhibited”. The “Binding affinity for the AGP F1/S variant mixture (S-warfarin binding site)” value (“Binding affinity … (S-warfarin binding site)” below) in test [5] is on record as “relatively high”. Moreover, the “Inhibition of binding of S-disopyramide” value in test [4] is given as “markedly inhibited”.

Take `C=C[C@H]1C[N@@]2CC[C@H]1C[C@H]2[C@H](O)c1ccnc2ccc(OC)cc12` [Quinine]: in test [1], the “Binding affinity for the AGP A variant” value was “relatively high”. Further, in test [3], the “Inhibition of binding of warfarin” value is recorded as “markedly inhibited”. For the same molecule, the “Inhibition of binding of S-disopyramide” value in test [4] is on record as “markedly inhibited”.

For `CCC(C)(C)C(=O)O[C@H]1C[C@@H](C)C=C2C=C[C@H](C)[C@H](CC[C@@H]3C[C@@H](O)CC(=O)O3)[C@H]21` [Simvastatin], the “Inhibition of binding of warfarin” value in test [3] is on record as “markedly inhibited”. Also, the “Binding affinity … (S-warfarin binding site)” value in test [5] was “relatively high”. Also, the “Inhibition of binding of S-disopyramide” value in test [4] is “markedly inhibited”.

For the molecule `CSc1ccc2c(c1)N(CCC1CCCCN1C)c1ccccc1S2` (centres unmarked) [Thioridazine], the “Binding affinity for the AGP A variant” value in test [1] is on record as “relatively high”. In addition, the “Inhibition of binding of warfarin” value in test [3] is recorded as “markedly inhibited”. The “Binding to AGP” value in test [6] is recorded as “bind strongly to AGP”. The “Binding affinity … (S-warfarin binding site)” value in test [5] was “relatively high”. Further, the “Effect on binding of tamsulosin” value in test [2] is “significantly decreased”. For the same molecule, the “Inhibition of binding of S-disopyramide” value in test [4] is on record as “markedly inhibited”.

For `CN(C)CCC=C1c2ccccc2CCc2ccccc21` [amitriptyline], the “Binding to AGP” value in test [6] was “bind strongly to AGP”. The “Inhibition of binding of S-disopyramide” value in test [4] was “specifically inhibited”.

For the molecule `CN(C)CCCN1c2ccccc2Sc2ccc(Cl)cc21` [chlorpromazine], the “AGP variant to which the drug binds” value in test [6] (separate AGP variants) is on record as “to both variants”.

As for `COc1ccc([C@@H]2Sc3ccccc3N(CCN(C)C)C(=O)[C@@H]2OC(C)=O)cc1` [diltiazem], the “Inhibition of binding of S-disopyramide” value in test [4] is listed as “specifically inhibited”.

For the molecule `CC(C)N(CCC(C(N)=O)(c1ccccc1)c1ccccn1)C(C)C` (centres unmarked) [disopyramide], the “AGP variant to which the drug binds” value in test [6] (separate AGP variants) is “bind specifically to the A variant”.

For `CN(C)CCCN1c2ccccc2CCc2ccccc21` [imipramine], the “AGP variant to which the drug binds” value in test [6] (separate AGP variants) was “bind specifically to the A variant”. For the same molecule, the “Binding to AGP” value in test [6] is “bind strongly to AGP”.

With `CC(C)NCC(O)COc1cccc2ccccc12` (centres unmarked) [propranolol], the “Inhibition of binding of warfarin” value in test [3] is “markedly inhibited”. In test [4], the “Inhibition of binding of S-disopyramide” value is given as “markedly inhibited”.

`CC/C(=C(\c1ccccc1)c1ccc(OCCN(C)C)cc1)c1ccccc1` [tamoxifen]: the “Binding to AGP” value in test [6] is “bind strongly to AGP”. The “Inhibition of binding of S-disopyramide” value in test [4] is listed as “specifically inhibited”.

Consider `CCOc1ccccc1OCCN[C@H](C)Cc1ccc(OC)c(S(N)(=O)=O)c1` [tamsulosin], for which the “Inhibition of binding of warfarin” value in test [3] was “specifically inhibited”. Also, the “AGP variant to which the drug binds” value in test [6] is on record as “binds specifically to the F1/S variants”. Moreover, in test [5], the “Binding affinity … (S-warfarin binding site)” value is reported as “relatively high”.

Take `CC(=O)CC(c1ccccc1)c1c(O)c2ccccc2oc1=O` (centres unmarked) [warfarin]: the “AGP variant to which the drug binds” value in test [6] (separate AGP variants) is on record as “to an F1/S variant mixture”. Further, in test [2], the “Effect on binding of tamsulosin” value was “significantly decreased”.

(Values after PMC5629133 (Drugs in R&D, 2017).)
